# This is one part of a sample in which hits are shown more often than they occur.
# A1 apoptosis 2: A1 inhibitors via caspase activation, primary screen, cell-based, luminescence, HTS, two replicates; MEF A1-2A-BIM cells, caspase-Glo luminescence, 3 h; percent of clofoctol response, DMSO zero; caspase activation, % (test concentration not listed); 24,000 tested, under 10 active; AID 2465, 2010; in the data active = caspase activation above about 5.9%
#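 Test system – A1-2A-BIM-expressing MEF cells · Input – 2500 cells/well · Medium – RPMI-1640 growth medium with 10% FBS · Compound dosing – 50 nL pinned compound · Timing – 3 h compound exposure at 37 °C · Technique – Caspase-Glo luminescence (DEVD substrate) · Evaluation – Caspase-3/7 activity from luminescence increase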
# T cruzi intra: inhibitors of intracellular Trypanosoma cruzi, primary screen, cell-based, plate reader, single point, set 2; actives 4.9% (n = 22,000); intracellular Trypanosoma cruzi in host cells; activity score (inhibition), % at 5.01 µM; in the data active = activity score above about 55%;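 note: parasites and compound incubated about four days before reading; 0% = median of neutral control wells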
# INS-1E ATP HTS: protection of INS-1E cells from cytokine death, primary screen, ATP luminescence, single point; AID 488910, 2010; protection from cytokine-induced ATP loss, % at 10 µM; actives 0.1% (n = 20,000); INS-1E cytokine-induced death, 48 h; normalised: neutral wells 0, positive control 100;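 active = mean replicate protection from cytokine-induced ATP loss at least 50% and at least 75% of replicates each reaching 50%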
#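 Material: INS-1E rat cells; Quantity: 8000 cells/well; Buffer or medium: phenol-red-free RPMI with 5% fetal bovine serum; Probe or stimulus: cytokine cocktail of IFN-γ, TNF-α and IL-1β; Compound dosing: single test concentration per compound, delivered by pin transfer; Incubation: 48 h co-treatment, 10 min post-lysis read; Signal: CellTiter-Glo luminescence.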
# * marks the source's active call; other numbers are inactive results; ? = inconclusive; · = no result shown.
SMILES,A1 apoptosis 2,T cruzi intra,INS-1E ATP HTS
O=C(N/N=C/c1ccc(O)cc1Br)c1ccccn1,-11.5,-7.4,12.4
COc1ccc(S(=O)(=O)N(C)C[C@H]2Oc3c(NC(=O)c4nc5ccccc5s4)cccc3C(=O)N([C@@H](C)CO)C[C@@H]2C)cc1,·,62.8*,-11.2
O=C(N/N=C/c1ccc(Br)cc1)c1ccccn1,-10.9,-27.2,-11.8
[N-]=[N+]=Nc1cccc(C(=O)NCCc2c[nH]c3ccccc23)c1,0.8,·,·
O=C(NO)c1cccc(C(=O)N/N=C/c2ccc[nH]2)c1,·,5.5,-5.3
Cc1ccc(S(=O)(=O)Nc2ccc3c(c2)CC(=O)N([C@@H](C)CO)C[C@H](C)[C@H](CN(C)Cc2ccc(Cl)c(Cl)c2)O3)cc1,·,18.7,0.1
COc1ccc(S(=O)(=O)N(C)C[C@H]2Oc3c(NC(=O)Nc4ccc(C(F)(F)F)cc4)cccc3C(=O)N([C@@H](C)CO)C[C@@H]2C)cc1,-0.7,69.8*,-38.9
C[C@H](CO)N1C[C@H](C)[C@@H](CN(C)S(=O)(=O)c2ccccc2)Oc2ccc(NS(=O)(=O)c3ccc(F)cc3)cc2CC1=O,-0.6,·,·
C[C@@H]1CN([C@H](C)CO)C(=O)Cc2cc(NC(=O)C3CCCCC3)ccc2O[C@H]1CN(C)Cc1ccc(C(F)(F)F)cc1,·,58.0*,-11.8
Cc1ccc(S(=O)(=O)N(C)C[C@H]2Oc3c(NC(=O)CCCCCC(=O)Nc4ccccc4N)cccc3C(=O)N([C@@H](C)CO)C[C@@H]2C)cc1,0.7,·,·
C[C@H](CO)N1C[C@H](C)[C@@H](CN(C)S(=O)(=O)c2cccs2)Oc2c(NC(=O)c3nc4ccccc4s3)cccc2C1=O,-0.4,57.1*,-6.3
C[C@@H]1CN([C@@H](C)CO)C(=O)Cc2cc(NC(=O)Nc3ccc(C(F)(F)F)cc3)ccc2O[C@@H]1CN(C)Cc1ccc(C(F)(F)F)cc1,·,64.3*,-18.8
C[C@H](CO)N1C[C@H](C)[C@H](CN(C)Cc2ccc(-c3ccccc3)cc2)Oc2ccc(NC(=O)C3CCCCC3)cc2CC1=O,·,67.1*,-41.1
Cc1noc(C)c1NC(=O)Nc1cccc2c1O[C@@H](CN(C)S(C)(=O)=O)[C@@H](C)CN([C@@H](C)CO)C2=O,·,66.6*,-59.4
C[C@H](CO)N1C[C@H](C)[C@@H](CN(C)Cc2ccc(Oc3ccccc3)cc2)Oc2c(NC(=O)C3CCCCC3)cccc2C1=O,·,75.0*,-61.7
O=C(CCCCCCC(=O)Nc1ccccc1O)N/N=C/c1cccc(C(=O)O)c1,0.3,-19.8,-0.8
C[C@H](CO)N1C[C@H](C)[C@@H](CN(C)S(=O)(=O)c2ccccc2)Oc2c(NC(=O)c3nc4ccccc4s3)cccc2C1=O,·,41.9,0.8
C[C@H](CO)N1C[C@H](C)[C@H](CN(C)Cc2ccc(-c3ccccc3)cc2)Oc2c(NC(=O)c3nc4ccccc4s3)cccc2C1=O,·,60.0*,-42.5
C[C@@H]1CN([C@@H](C)CO)C(=O)c2cccc(NC(=O)C3CC3)c2O[C@H]1CN(C)Cc1ccc(Oc2ccccc2)cc1,-1.4,63.1*,-68.4
C[C@@H]1CN([C@@H](C)CO)C(=O)Cc2cc(NC(=O)C3CCCCC3)ccc2O[C@@H]1CN(C)Cc1ccc(C(F)(F)F)cc1,-0.5,44.1,-10.5
C[C@H](CO)N1C[C@H](C)[C@H](CN(C)C(=O)NC2CCCCC2)Oc2ncc(-c3ccc(F)cc3)cc2C1=O,·,-7.7,·
C[C@H](CO)N1C[C@H](C)[C@H](CN(C)Cc2ccc(Cl)c(Cl)c2)Oc2c(NC(=O)Nc3ccc(C(F)(F)F)cc3)cccc2C1=O,-0.1,63.2*,-42.8
C[C@@H]1CN([C@@H](C)CO)C(=O)c2cc(NC(=O)CCCCCC(=O)Nc3ccccc3N)ccc2O[C@@H]1CN(C)Cc1ccc2c(c1)OCO2,1.1,-6.5,-1.1
COc1ccc([Si](C)(C)[C@@H]2[C@@H](CCO)O[C@]3(C(=O)N(Cc4ccc(N5CCC5=O)cc4)c4ccccc43)[C@H]2C)cc1,-0.8,·,·
C[C@@H]1CN([C@@H](C)CO)C(=O)c2cccc(NC(=O)C3CCCCC3)c2O[C@@H]1CN(C)S(=O)(=O)c1ccccc1,·,56.7*,-1.9
SMILES,A1 apoptosis 2,T cruzi intra,INS-1E ATP HTS
COc1cc(/C=N/NC(=O)CCCCCCC(=O)Nc2ccccc2O)c([N+](=O)[O-])cc1OC,-0.9,-3.8,5.9
C[C@H]1CN([C@@H](C)CO)C(=O)c2cccc(NC(=O)Nc3ccc4c(c3)OCO4)c2O[C@H]1CN(C)Cc1ccc2c(c1)OCO2,·,-17.4,-12.4
C[C@@H]1CN([C@H](C)CO)C(=O)Cc2cc(NS(=O)(=O)c3cccs3)ccc2O[C@@H]1CN(C)Cc1ccc(-c2ccccc2)cc1,·,44.1,-13.6
C[C@H](CO)N1C[C@H](C)[C@@H](CN(C)C(=O)Nc2ccc(F)cc2)Oc2c(NC(=O)c3nc4ccccc4s3)cccc2C1=O,0.0,-6.0,-2.0
C[C@H](CO)N1C[C@H](C)[C@@H](CN(C)Cc2ccc(C(F)(F)F)cc2)Oc2ccc(NS(=O)(=O)c3ccc(Cl)cc3)cc2C1=O,·,70.5*,-8.5
O=C(NO)c1cccc(C(=O)N/N=C/c2ccc(OCc3ccccc3)cc2O)c1,1.1,20.8,-94.2
C[C@H](CO)N1C[C@H](C)[C@H](CN(C)Cc2ccc3c(c2)OCO3)Oc2c(NC(=O)c3ccncc3)cccc2C1=O,1.5,63.6*,-0.7
COc1ccc(NC(=O)Nc2ccc3c(c2)CC(=O)N([C@H](C)CO)C[C@@H](C)[C@H](CN(C)Cc2ccc(C(F)(F)F)cc2)O3)cc1,-0.2,?,-42.7
COc1ccc(/C=N/NC(=O)CCCCCC(=O)Nc2ccccc2O)cc1OC,·,-2.7,10.8
O=C(NO)c1ccc(C(=O)N/N=C/c2ccc3ccccc3c2O)cc1,0.1,13.9,-61.6
COc1ccc(NC(=O)Nc2cccc3c2O[C@@H](CN(C)Cc2ccc(C(=O)Nc4ccccc4N)cc2)[C@H](C)CN([C@@H](C)CO)C3=O)cc1,·,77.4*,-1.9
O=C(CCCCC(=O)NN=C1CCCCCC1)NO,0.3,2.7,2.4
C[C@@H]1CN([C@H](C)CO)C(=O)c2cccc(NC(=O)c3nc4ccccc4s3)c2O[C@@H]1CN(C)S(=O)(=O)c1ccccc1,·,9.3,6.4
Cc1nc(S(=O)(=O)NC[C@@H]2CCCN(Cc3ccc(OCCO)cc3)C2)cn1C,0.1,·,·
COc1ccc(S(=O)(=O)N(C)C[C@@H]2Oc3ncc(-c4cccc(C(F)(F)F)c4)cc3C(=O)N([C@H](C)CO)C[C@@H]2C)cc1,-1.1,46.1,·
C[C@H](CO)N1C[C@H](C)[C@@H](CN(C)Cc2ccc(C(=O)Nc3ccccc3N)cc2)Oc2ccc(NC(=O)Nc3ccccc3)cc2CC1=O,-1.3,·,·

# Source: PubChem (Broad Institute)
